# Only some compounds are listed: those with a hit (about 1.6% of all), similar ones and a draw of the others.
# MLLE-PAM2 inh: inhibitors of microRNA-mediated deadenylation, human PABP1 MLLE binding | hit rate 0.36% among 360,000 | GST-MLLE / FITC-PAM2 fluorescence polarization | inhibition, % at 20 µM | P11940 | AID 588489; in the data active = inhibition above about 35%, passing the limit was not always enough;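 also: plate controls were DMSO wells with GST-MLLE for no effect and wells lacking GST-MLLE protein for full effect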
# Target sequence (P11940 whole entry, looked up): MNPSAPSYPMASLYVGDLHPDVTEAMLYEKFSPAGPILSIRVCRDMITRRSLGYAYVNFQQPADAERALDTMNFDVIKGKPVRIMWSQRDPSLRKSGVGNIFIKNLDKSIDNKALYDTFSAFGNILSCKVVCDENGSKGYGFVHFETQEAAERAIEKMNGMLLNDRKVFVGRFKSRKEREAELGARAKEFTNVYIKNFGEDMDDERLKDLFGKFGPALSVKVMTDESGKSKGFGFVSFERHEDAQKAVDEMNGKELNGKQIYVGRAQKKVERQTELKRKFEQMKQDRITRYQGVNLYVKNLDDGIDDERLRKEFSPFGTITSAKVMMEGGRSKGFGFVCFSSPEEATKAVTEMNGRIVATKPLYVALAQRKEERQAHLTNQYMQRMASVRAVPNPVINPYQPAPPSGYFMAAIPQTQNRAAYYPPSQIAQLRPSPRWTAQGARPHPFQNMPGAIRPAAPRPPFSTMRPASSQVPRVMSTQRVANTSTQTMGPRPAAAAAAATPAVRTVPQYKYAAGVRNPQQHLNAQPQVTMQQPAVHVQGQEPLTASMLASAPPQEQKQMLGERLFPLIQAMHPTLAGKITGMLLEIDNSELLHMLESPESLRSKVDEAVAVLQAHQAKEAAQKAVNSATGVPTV
# PABP FP inh: PABP-poly(A) binding inhibition | P11940 | PABP-poly(A) RNA binding, fluorescence polarization | calls only at 35 µM | hit rate 1% among 290,000;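 also: calls also rest on retests at 20 µM and on dose response follow-up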
# eIF4H inh: inhibitors of RNA binding by human eIF4H; Q15056; eIF4H fluorescence polarization binding assay; inhibition, % at 35 µM; hit rate 0.94% among 290,000;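 also: calls also rest on retests at 20 µM and on dose response follow-up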
# TCR-CD3 inh: inhibitors of human TCR-CD3 interaction; inhibition, % at 9.4 µM; TAMRA-labeled TCR probe fluorescence, biochemical; hit rate 0.37% among 360,000; in the data active = inhibition above about 19%;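 also: recombinant mutant TCR 2C K166C tagged with TAMRA read by polarization; 0% = receptor in buffer alone and 100% = receptor with positive control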
# RBBP9 inhibitor: inhibitors of human serine hydrolase RBBP9 | O75884 | recombinant RBBP9, FP-Rh probe fluorescence polarization | inhibition, % at 7.94 µM | hit rate 0.2% among 220,000 | AID 1515;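 active = inhibition above the campaign mean of all tested compounds plus 3 SD, cut at about 14% in these data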;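 also: plate controls were DMSO wells with RBBP9 for no effect and wells lacking RBBP9 protein for full effect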
#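 System: RBBP9 protein / Buffer or medium: Tris/NaCl buffer pH 8.0 with 0.1% Pluronic / Probe or stimulus: Serine-hydrolase probe FP-Rh, 375 nM pre-mixing / Dosing: 7.94 µM single dose, 0.794% DMSO / Times: enzyme-compound preincubation 30 min, then probe labeling 45 min, 25 °C / Technique: fluorescence polarization (mP), excitation 525 nm, emission 598 nm / Replication: singlicate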
# * marks the source's active call; other numbers are inactive results; i = inactive; ? = inconclusive; . = no result given; + = active, no number. Unless noted, no rule for the calls is given here.
SMILES,MLLE-PAM2 inh,PABP FP inh,eIF4H inh,TCR-CD3 inh,RBBP9 inhibitor
COc1ccc(OC)c(C2=C/C(=C/c3ccccn3)C(=O)O2)c1,-41,i,91*,-9,4
CC1(C)OC(C)(C)C(=N/O)/C1=N\N,.,.,.,-2,.
C/C(=N\NC(=O)c1cccc(N/N=C(\C)c2ccco2)c1)c1ccco1,-19,+,90*,4,2
Clc1ccc(C2Nc3cccc4cccc(c34)N2)cc1Cl,6,+,55*,-6,.
CC(C)(C)c1ccc(C2=CC(c3ccccc3F)n3ncnc3N2)cc1 (stereo not given),-2,.,.,4,.
Cc1ccc(S(=O)(=O)N2CCCCC2)cc1NC(=O)COC(=O)c1ccc2c(c1)OCO2,-3,i,2.0*,-1,-7
COC(=O)C1=C(C)N(C)C(=NCC2CC2)NC1CCc1ccccc1 (stereo not given),.,.,.,7,.
O=C1NN(c2ccccc2)C(=O)/C1=C\c1ccc(-c2cc([N+](=O)[O-])ccc2O)o1,-16,+,92*,0,1
CCCCN(C)c1c(C)nc2ccc(C(=O)NCCOc3ccc(OC)cc3)cn12,10,.,.,.,.
CCCCNC(=O)CN1C(=O)c2cccc(N)c2C1=O,39*,+,85*,4,0
Cc1ccc2cc(C3CC(c4ccco4)=NN3C(=O)CCC(=O)O)c(Cl)nc2c1 (stereo not given),12,+,?,-5,-3
Cc1ccc(-n2c(C)cc(C(=O)CN3CCOCC3)c2C)cc1,7,i,-6,0,0
CSCCC(c1nc2ccccc2[nH]1)n1c(=O)c(-c2ccco2)nc2ccccc21 (stereo not given),.,.,.,-7,.
Cc1cccc(C)c1NC(=O)C(CCc1ccccc1)N1CCN(CCN(C)C)CC1 (stereo not given),.,.,.,3,.
CC(C)[C@H](N)C(=O)N[C@H](C(=O)N1CCC2CCN(Cc3ccccc3)CC21)C(C)C (stereo not given in full),.,.,.,8,.
CCCc1c(Cc2cccc(F)c2)ncn1CCc1ccccc1OC,.,.,.,6,.
CC(C)(C)NC(=O)CCN(/N=C/c1ccc([N+](=O)[O-])o1)C1=NS(=O)(=O)c2ccccc21,-28,i,82*,10,-2
O=c1cc(O)n(-c2ccc(Cl)cc2)c(=S)[nH]1,0,i,-2,6,-1
Cn1cnc2c(cnn2-c2ccccc2)c1=O,4,i,0,4,.
O=C1c2cccnc2C(=O)N1CO,-7,i,-4,-3,-12
Cc1ccc2c(c1)-c1c(ssc1=S)C(C)(C)N2C(=O)c1ccco1,48*,i,1,-2,2
O=C(NC(=S)Nc1ccc2oc(=O)ccc2c1)c1ccco1,43*,i,-10,1,-6
CCCCc1c(-c2ccccc2OC)ncn1Cc1cccc(F)c1,.,.,.,7,.
CCOCCCNC(=O)CSCc1nc(-c2ccc(SC)cc2)oc1C,19,i,0,-2,-5
Cc1ccc(NC(=O)Nc2nnc(-c3ccncc3)s2)cc1C,-15,i,53,0,-2
SMILES,MLLE-PAM2 inh,PABP FP inh,eIF4H inh,TCR-CD3 inh,RBBP9 inhibitor
c1ccc(Cc2cnc(N3CCN(Cc4csc5ccccc45)CC3)nc2)cc1,.,.,.,-2,.
Cc1cccc(C)c1NC(=O)CN1C(=O)S/C(=C\c2cccn2-c2cccc(C(=O)O)c2)C1=O,-3,+,80*,-6,-8
C/C(=N\NC(=O)c1cccc(N/N=C(\C)c2cc(O)ccc2O)c1)c1cc(O)ccc1O,18,i,26,30*,4
O=C(CSc1ncnc2ccccc12)NCc1ccc2c(c1)OCO2,-10,i,+,1,-1
Cn1nc(N)c2c(-c3ccc(Cl)cc3)c(C#N)c(N)nc21,-11,i,-7,4,-2
Cc1ccc(CN(C)C(=O)COC(=O)CSc2ccc([N+](=O)[O-])cc2)cc1,43*,.,.,-6,.
CCOC(=O)c1c(N)sc2c1CCSC2,-15,+,111*,-8,-5
CCOC(=O)c1c(-c2ccc(C)o2)csc1NC(=O)CN1CCCCC1,2,i,-11,-2,-14
O=c1cc(CN2CCCC2)c2ccccc2o1,.,.,.,-1,.
Nc1nonc1-n1nnc(C(=O)N/N=C/c2cc(Br)ccc2O)c1CNc1ccccc1,-4,i,6,11,.
C[C@H](CO)N1C[C@H](C)[C@H](CN(C)C(=O)C2CCCCC2)OCc2cnnn2CCCC1=O,.,.,.,-2,.
CC(C)OCCCNc1ncnc2c1nc1n2CCCC1,4,+,94*,0,.
CCOC(=O)c1c(-c2ccco2)csc1NC(=O)CSc1nnc(N)s1,-8,i,54*,3,-4
O=C(C(=O)N1CCC(CNS(=O)(=O)Cc2ccccc2)CC1)c1cccs1,.,.,.,-2,.
c1cncc(Oc2ccc(NCCc3c[nH]c4ccccc34)cc2)c1,.,.,.,4,.
Cc1ccccc1CN1[C@@H](C)[C@H](c2ccccc2)Oc2cccc(NCC(C)C)c2S1(=O)=O,.,.,.,1,.
O=C(N/N=C/c1ccc(-c2ccc(S(=O)(=O)Nc3ncccn3)cc2)o1)c1cc2ccccc2cc1O,-6,+,83*,18,-9
Cc1cc(O)cc2c1C(=O)/C(=C/c1ccco1)O2,-11,+,61*,-1,.
COC(=O)C1=C(C)N(Cc2cccc(C(F)(F)F)c2)C(=NCc2ccc(OC)cc2)NC1c1ccccc1C(F)(F)F (stereo not given),.,.,.,-1,.
COc1cc2cc(/C=C/C(=O)c3ccco3)c(Cl)nc2cc1OC,-35,+,77*,3,-3
FC(F)(F)C(F)(F)C(F)(F)c1nc2nc(Cl)c(Cl)nc2[nH]1,49*,.,.,-9,.
CC1S/C(=C(\C#N)C(=O)NCc2ccco2)N(c2ccc(F)cc2)C1=O (stereo not given),-2,+,110*,-2,-10
COC(=O)[C@]12C[C@H](CC(=O)NCC3CCCCC3)C(=O)N(Cc3ccccc3)C1=C[C@H](C(C)C)O[C@@H]2C1CC1,.,.,.,-3,.
COc1ccccc1N(C(C)=O)C1=C(Cl)C(=O)c2ccccc2C1=O,39*,.,.,3,.
CCCCN1CC(COCc2ccccc2)Oc2cccc(Sc3ccc(OC)c(OC)c3)c2S1(=O)=O (stereo not given),.,.,.,0,.
Cc1sc2nc(CSc3nc4ccccc4c(=O)n3CCCN3CCOCC3)[nH]c(=O)c2c1C,-75,+,?,-1,-2
COC(=O)[C@]12C[C@H](CC(=O)NCc3cccs3)C(=O)N(Cc3ccc4c(c3)OCO4)C1=C[C@H](COCc1ccccc1)O[C@@H]2C,.,.,.,7,.
Cc1cc(=O)[nH]c(SCC(=O)NC(C)C2CC3CCC2C3)c1C#N (stereo not given),-1,+,3.3*,-6,1
